According to ChEMBL document CHEMBL4513216, “Probing the Open Global Health Chemical Diversity Library for Multistage-Active Starting Points for Next-Generation Antimalarials” (ACS Infect Dis, 2020):

Test: Toxicity liver stage against HepG2, at 10uM
Format: cell-based
Set-up: test concentration 10 uM, cell line HepG2-A16-CD81EGFP
Conditions: human, HepG2-A16-CD81EGFP cells; read-out: INHIBITION
How it was run: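 Uninfected HepG2-A16-CD81EGFP cells, 3 × 10^3 per well, 1536-well, plated on prespotted compound at 10 μM final, parasite-free screening media added to match infected plates; puromycin 10 μM positive, DMSO 0.5% negative; run in parallel with 48 h PbLuc assay at 37 °C, 5% CO2; viability by CellTiter-Glo luminescence, normalized to controls.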

Row | Structure (SMILES) | cytotoxicity at 10 µM [%]
1 | CCc1c(C(=O)NCC2CCS(=O)(=O)C2)cnn1-c1ccc(C)cc1 (configuration not stated) | -6.69
2 | CN1C[C@H]2CN(Cc3cccc(OC(F)(F)F)c3)CCN2C1=O | 4.85
3 | O=C1CO[C@H]2CN(Cc3ccc(F)c(F)c3)C[C@H]2N1 | -2.49
4 | CN(C)C[C@H]1O[C@H](Cc2cc(-c3ccccn3)on2)CC[C@@H]1O | -3.15
5 | CC1=C(c2ccc(C)cc2)S(=O)(=O)N=C1N1CCc2ccccc21 | -7.12
6 | COc1ccc(-c2cc(C(=O)NCCC(C)C)n(C)n2)cc1 | 0
7 | COCCn1ccc2c(NC(=O)c3n[nH]c4c3CCCC4)cccc21 | 10.3
8 | NC(=O)Cn1c(CO)cnc1SCC(=O)NCc1ccccc1 | 0.252
9 | COC1COC2(CCN(Cc3ccco3)CC2)C1 (configuration not stated) | 8.62
10 | CCOc1cccc2c1OCC(=O)N(c1ccc3c(c1)OCO3)C2 | 17.1
11 | CC(C)(C)c1csc(CCNC(=O)C(c2ccccc2)n2cnnn2)n1 (configuration not stated) | 6.53
12 | CCOc1ccc(-n2nnc(C(=O)O)c2-c2ccncc2)cc1 | -4.14
13 | c1cnc(NCc2noc3c2CN(C2CCOCC2)CC3)nc1 | -6.23
14 | C/N=C1/c2cc3cc(OC)ccc3n2CCN1C | 3.34
15 | Cc1cc2c(cc1Cl)C=CC1(CCN(CC(=O)N3CCOCC3)CC1)O2 | -1.7
16 | COCCC(=O)N1CCC2(CC1)CN(C(C)=O)Cc1ccccc1O2 | 0.245
17 | COCC(=O)N1CCC2(CC1)CN(S(C)(=O)=O)Cc1ccccc1O2 | 7.3
18 | CN1CCC(NC(=O)C2CN(c3cncnc3)CCO2)CC1 (configuration not stated) | -32.5
19 | CCc1nnc(Nc2cccc(C3CCN(CC4CC4)CC3)n2)s1 | -26.8
20 | Cc1ccc(=O)n(CC2(O)CCN(Cc3cnc(N(C)C)nc3)CC2)n1 | -26
21 | Cc1ncc(CNC(=O)CCOc2ccccc2)c(C2CCCN2C)n1 (configuration not stated) | -1.03
22 | O=S(=O)(Nc1ccc(N2CCOCC2)cn1)c1cccc(F)c1 | -9.68
23 | CN(c1cccnc1N1CCCC1)S(=O)(=O)c1cccs1 | 20.4

Row | Structure (SMILES) | cytotoxicity at 10 µM [%]
24 | COc1c(F)cc(NCC(=O)NC(C)(C#N)C2CC2)cc1F (configuration not stated) | -3.82
25 | CNC(=O)Cc1ccc(NC(=O)NCC(C)c2ncc(C)s2)cc1 (configuration not stated) | -14.4
26 | CCCC(O)CNc1cncc(Br)c1 (configuration not stated) | 22.2
27 | Cc1cc(NC(=O)CNc2ccc(Br)cc2F)on1 | -28.1
28 | Cc1nnc(NC(=O)NCc2ccc(N3CCNC(=O)C3)cc2)s1 | -1.26
29 | O=C(CC1OCCc2ccsc21)NCC1CC1 (configuration not stated) | 7.18
30 | Cc1ccc(CNC(=O)NC2CCCN(c3ncccn3)C2)n1C (configuration not stated) | 5.23
31 | CN(CCc1ccncc1)C1CCCN(Cc2noc(C3CC3)n2)C1 (configuration not stated) | 8.66
32 | CN(Cc1ccc2c(c1)OCO2)Cc1nc(-c2ccco2)no1 | -1.64
33 | Cn1ncnc1CCNC(=O)c1cc(Cl)c(Cl)n1C | -5.12
34 | COc1ccc(S(=O)(=O)N2CCC(OCc3ccccn3)C2)cc1Br (configuration not stated) | 2.24
35 | CNS(=O)(=O)c1ccc(CNC(=O)c2ccccn2)cc1 | 10.2
36 | Cc1cccc(C2(C(=O)NCC(C)CN3CCCC3=O)CC2)c1 (configuration not stated) | -0.89
37 | Cc1cc(F)ccc1N1CCCC(NC2CCSCC2)C1=O (configuration not stated) | 1.07
38 | CC(C)COC(C)C(=O)N1CCCC1 (configuration not stated) | 2.77
39 | CCCS(=O)(=O)N(C)C(=O)CCc1ccccc1 | 4.83
40 | OC(COCc1ccco1)CSc1nnc2ccccn12 (configuration not stated) | 3.55
41 | Cc1cc(NC(C)C(=O)NCC(F)(F)F)nc(-c2ccncc2)n1 (configuration not stated) | 4.96
42 | CNC(=O)COc1ccccc1CNCc1c(C)noc1C | 2.32
43 | CNC(=O)C1CCCN(C(=O)C2CCC2)C1 (configuration not stated) | -4.47
44 | Cc1csc(CNc2cnn(CC(F)(F)F)c2)n1 | 5.19
45 | O=C1CCN(C(=O)c2ncoc2-c2ccco2)c2ncccc2N1 | -3.58
46 | CSCCC(C)NC(=O)N1CCSC(C)(C)C1 (configuration not stated) | 5.89

Row | Structure (SMILES) | cytotoxicity at 10 µM [%]
47 | O=C(c1ccncc1)N1CCCC1c1cccc(Br)c1 (configuration not stated) | 16.9
48 | CN(C)C(=O)N1CCN(C(=O)c2ccn3cncc3c2)CC1 | -9.96
49 | Cc1cnc(NC2CCN(CC(=O)Nc3ccccc3)CC2)nc1C | -5.47
50 | FC(F)(F)c1cc(NCCCn2cccn2)nc(-c2cccnc2)n1 | 8.06
51 | Cn1ccnc(Sc2cccc(C#N)c2)c1=O | 4.64
52 | CC(NCc1ccc(Cl)o1)c1nnc2n1CCCC2 (configuration not stated) | -15.9
53 | CNC(=O)NC(=O)CN1CCC(c2c[nH]c3ccc(OC)cc23)CC1 | 21.4
54 | Cc1ccccc1C(=O)NCc1ccc(N2CCNC(=O)C2)cc1 | -9.67
55 | CN(CC(N)=O)S(=O)(=O)c1ccc(F)cc1Cl | -11.9
56 | COCC(=O)N(C)Cc1cccc(Cl)c1 | -10.8
57 | COc1ccc(CNC(=O)NC2CCC(O)CC2)c(C(F)(F)F)c1 (configuration not stated) | -12
58 | c1ccc(CN2CCc3ncnc(-c4cncnc4)c3CC2)nc1 | -68.3
59 | CCC(=O)N1CCN(C(=O)c2cn3ccsc3n2)[C@H]2CS(=O)(=O)C[C@H]21 | 4.95
60 | CN(Cc1cc(C2CC2)[nH]n1)C(=O)c1cnn2ccn(C)c12 | -3.67
61 | CCC(CO)N(Cc1ccc(C(=O)O)cc1)Cc1ccsc1 (configuration not stated) | 2.17
62 | CCc1cnc(C)nc1NC1CC(=O)N(CC)C1 (configuration not stated) | 1.07
63 | CSCCC(O)C(=O)N1CCC(OCc2cccnc2)CC1 (configuration not stated) | 3.96
64 | COc1ccc2c(c1)OCC(Cc1ccc(N(C)C)nc1)C2 (configuration not stated) | 2.77
65 | Cc1cc(N2CCN(C(=O)Cc3c(C)nc(C)[nH]c3=O)CC2)cc(C)n1 | 9.66
66 | O=C(Cc1ccc(CO)cc1)N1CCN(c2ccccc2Cl)C(=O)C1 | 6.39
67 | Cc1ccc2c(c1)SCC(=O)N2Cc1noc(C2CCCO2)n1 (configuration not stated) | -0.0938
68 | CC(C)=CCC1(C(=O)O)CCCN(c2ccnc(N)n2)C1 (configuration not stated) | -13.7
69 | CN(C)c1ccccc1C(=O)N1C[C@@H](CN2CCC(O)CC2)[C@@H](CO)C1 | 3.11

Row | Structure (SMILES) | cytotoxicity at 10 µM [%]
70 | CCC1CN(C(=O)c2ccccc2N(C)C)CCN1C(C)C (configuration not stated) | -0.238
71 | CCN(Cc1ccncc1)Cc1c[nH]nc1-c1ccc(F)cc1 | -5.83
72 | CCc1nn(C)c(Cl)c1CN1C[C@H](NC(=O)CCO)[C@@H](C(C)C)C1 | 11.1
73 | CCc1[nH]c2c(CNC(=O)C3CCN(C)C3)cc(C)cc2c1C (configuration not stated) | -7.71
74 | O=C(C1CC1)N1CCN(C(=O)CSc2ccccn2)[C@H]2CS(=O)(=O)C[C@H]21 | -24.6
75 | CC(NCc1cc(O)c2cccc(F)c2n1)c1ccc(S(C)(=O)=O)cc1 (configuration not stated) | 4.03
76 | O=C1CCOCCN1Cc1ccc(C(F)(F)F)c(F)c1 | -7.63
77 | COCCc1noc(CN(C)C(=O)C2COc3ccccc3C2)n1 (configuration not stated) | 8.63
78 | Cc1nnc(SCCNC(=O)Cn2cnc3ccccc3c2=O)s1 | 4.79
79 | CN(C)CCN1CC(C(=O)N2CCC(c3cc(=O)[nH]cn3)CC2)CC1=O (configuration not stated) | -2.34
80 | CS(=O)(=O)N[C@H]1CN(CCOCc2ccccc2)C[C@@H]1C1CC1 | -1.1
81 | Clc1cc(NCc2nccs2)nc2[nH]ccc12 | 6.58
82 | CCOCC(O)c1nc2c([nH]1)CC(C)(C)CNC2=O (configuration not stated) | 4.71
83 | CCCc1ccc(OC23CCCN(CC2)C3)c(OC)c1 (configuration not stated) | -17.3
84 | C[C@@H]1CN(Cc2c[nH]c(CC3CCCC3)n2)CC[C@]1(C)O | 3.69
85 | Cc1ccc(C(=O)N2CCC3(CCC(=O)N(CCN(C)C)C3)CC2)nc1 | -1.62
86 | CCn1c(CN2CCCC2)nnc1C1CCN(Cc2cccnc2)CC1 | 3.33
87 | Cc1cc(-c2nn(C)c(Cl)c2CN2CCOCC2CC(N)=O)no1 (configuration not stated) | 3.3
88 | CCN(Cc1ccncc1)C(=O)CCn1c(C)cc2ccccc21 | -3.38
89 | O=S1(=O)COCCN1Cc1cccc(Cl)c1 | -11.4
90 | Cn1cccc1C(=O)N1CCCN(CCCc2ccccc2)CC1 | -16.4
91 | CCC1CN(C(=O)c2ccc(=O)[nH]c2)CCC(=O)N1Cc1ccccc1 (configuration not stated) | -17.6
92 | Cc1nc(CNC(=O)N(C)Cc2cnn(C)c2)cs1 | -14.3

Row | Structure (SMILES) | cytotoxicity at 10 µM [%]
93 | c1cnn(CC2CCCCN2c2ncnc3ccsc23)c1 (configuration not stated) | -13.9
94 | Cc1cnn(C2CCCN(C(=O)c3cccc(-n4cnnn4)c3)C2)c1 (configuration not stated) | -8.77
95 | CN(Cc1ccccc1)CC(O)Cn1cnc2ccc(Br)cc2c1=O (configuration not stated) | -9.04
96 | O=C(Nc1nccs1)NC1CCN(Cc2ccccc2)CC1 | -7.07
97 | Cc1nc(C(=O)N2CCCN(Cc3cnn(C)c3)CC2)ccc1C#N | -0.514
98 | CC(C)OCc1ccc(CNC(=O)CC(F)(F)F)cc1 | -2.26
99 | O=C(COc1ccc2c(c1)CCC2)N1CCOCC1c1ncon1 (configuration not stated) | -10.2
100 | O=C(NCCNc1ccccn1)N1CCSCC1 | -9.58
101 | CS(=O)(=O)NCC1CCCN(C(=O)c2ccc(Cl)o2)C1 (configuration not stated) | -10.2
102 | CCOc1ccc(CC(=O)N2CCN(c3nccn3C)CC2)cc1 | 6.85
103 | CCCC(=O)N(C)Cc1nc(N2CCCC2)ncc1-c1ccncc1 | 9.76
104 | Cc1ccc(CN2C(=O)CCC23CCC(NCC2CCOC2)CC3)cc1 (configuration not stated) | -4.75
105 | CN(CCO)CC1COCCN1C(=O)C1(c2cccs2)CCCC1 (configuration not stated) | -9.06
106 | O=C1[C@H]2CN(Cc3cccs3)C[C@H]2CN1c1ccsc1 | -79
107 | COCc1cncc2c1CCN(C(=O)c1cccc(C#N)c1)C2 | -98.2
108 | CC(C)C(=O)N1CC[C@H]2N(C)CC[C@@]2(C(=O)N2CCOCC2)CC1 | -0.449
109 | CC(C)NC(=O)[C@@H]1C[C@H]2NCC[C@H]2O1 | -96.9
110 | Cc1nc(CN2C(=O)COC3(CCN(Cc4nccs4)CC3)C2C)cs1 (configuration not stated) | -10.4
111 | CCOC(=O)[C@]12CCCN(Cc3nccs3)C[C@H]1CN(CCN(C)C)C2 | -9.82
112 | O=C(c1ccco1)N1C2CCC(O)(CC2)C1CO (configuration not stated) | 6.88
